Results reported in ChEMBL document CHEMBL1165950, “Design and synthesis of new potent anticancer pyrazoles with high FLT3 kinase inhibitory selectivity” (Bioorg Med Chem, 2010).

Columns and labels:
Assay type in all cases: functional
MOLT-4 [1] = experiment: Cytotoxicity against human MOLT4 cells assessed as cell growth at 0.01 uM after 48 hrs by sulforhodamine B assay; conditions: MOLT-4, 48 h, read-out: Activity
ACHN = experiment: Cytotoxicity against human ACHN cells assessed as cell growth at 10 uM after 48 hrs by sulforhodamine B assay; conditions: read-out: Activity
Procedure, shortened: (§1)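 NCI-60 five-dose screen. Cells were grown in RPMI 1640 with 5% FBS and 2 mM L-glutamine, plated at 5000–40,000 cells/well and preincubated for 24 h. Time-zero plates were TCA-fixed. DMSO-solubilized drug was added at five concentrations (10-fold or ½-log serial dilutions) for 48 h at 37 °C, 5% CO2. Cells were TCA-fixed, stained with 0.4% SRB and read at 515 nm. Percent growth used time-zero, control and test absorbances.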

M14 = experiment: Cytotoxicity against human M14 cells assessed as cell growth at 0.01 uM after 48 hrs by sulforhodamine B assay; conditions: M14, 48 h, read-out: Activity
IGROV-1 [2] = experiment: Cytotoxicity against human IGROV1 cells assessed as cell growth at 10 uM; conditions: read-out: Activity
Procedure, shortened: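 Single-dose NCI-60 screen at 10 µM. Cells were grown in RPMI 1640 with 5% FBS and 2 mM L-glutamine, then treated for 48 h at 37 °C. Protein was measured by SRB staining with absorbance at 515 nm. Percentage growth was recorded, and inhibition percentage was calculated as 100 minus growth percentage.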

SF-268 [3] = experiment: Cytotoxicity against human SF268 cells assessed as cell growth at 100 nM after 48 hrs by sulforhodamine B assay; conditions: SF-268, 48 h, read-out: Activity
HCT-116 = experiment: Cytotoxicity against human HCT116 cells assessed as cell growth at 10 uM after 48 hrs by sulforhodamine B assay; conditions: HCT-116, 48 h, read-out: Activity
SK-OV-3 = experiment: Cytotoxicity against human SKOV3 cells assessed as cell growth at 100 nM after 48 hrs by sulforhodamine B assay; conditions: SK-OV-3, 48 h, read-out: Activity
UACC-257 = experiment: Cytotoxicity against human UACC257 cells assessed as cell growth at 1 uM after 48 hrs by sulforhodamine B assay; conditions: UACC-257, 48 h, read-out: Activity
IGROV-1 [4] = experiment: Cytotoxicity against human IGROV1 cells assessed as cell growth at 100 nM after 48 hrs by sulforhodamine B assay; conditions: IGROV-1, 48 h, read-out: Activity
HCT-15 = experiment: Cytotoxicity against human HCT15 cells assessed as cell growth at 10 uM after 48 hrs by sulforhodamine B assay; conditions: HCT-15, 48 h, read-out: Activity
NCI/ADR-RES [5] = experiment: Cytotoxicity against human NCI/ADR-RES cells assessed as cell growth at 1 uM after 48 hrs by sulforhodamine B assay; conditions: read-out: Activity
Malme-3M = experiment: Cytotoxicity against human MALME-3M cells assessed as cell growth at 10 uM; conditions: read-out: Activity
Procedure, shortened: (§2)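 NCI-60 screen: cells grown in RPMI 1640 with 5% FBS and 2 mM L-glutamine, plated at 5000–40,000 cells/well according to doubling time, and preincubated 24 h at 37 °C, 5% CO2. The single 10 µM dose (DMSO stock) was added, then incubated 48 h. Cells were TCA-fixed and stained with 0.4% SRB, read at 515 nm, and growth % calculated against time-zero and control plates.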

SF-295 = experiment: Cytotoxicity against human SF295 cells assessed as cell growth at 10 uM after 48 hrs by sulforhodamine B assay; conditions: SF-295, 48 h, read-out: Activity
LOX IMVI = experiment: Cytotoxicity against human LOXIMVI cells assessed as cell growth at 100 nM after 48 hrs by sulforhodamine B assay; conditions: read-out: Activity
MDA-MB-468 [6] = experiment: Growth inhibition of human MDA-MB-468 cells after 48 hrs by sulforhodamine B assay; conditions: MDA-MB-468, 48 h
Procedure, shortened: (§3)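 NCI 60-cell screen, five-dose mode. Cells grown in RPMI 1640 with 5% FBS and 2 mM L-glutamine and plated at 5000-40,000 cells/well according to doubling time. After 24 h preincubation, a Tz plate was TCA-fixed. Five concentrations (10-fold or 1/2 log dilutions) were applied for 48 h at 37 °C. SRB staining read at 515 nm. IC50 taken from [(Ti-Tz)/(C-Tz)]×100 = 50.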

MDA-MB-468 [7] = experiment: Cytotoxicity against human MDA-MB-468 cells assessed as cell growth at 100 nM after 48 hrs by sulforhodamine B assay; conditions: MDA-MB-468, 48 h, read-out: Activity
HT-29 = experiment: Cytotoxicity against human HT-29 cells assessed as cell growth at 100 nM after 48 hrs by sulforhodamine B assay; conditions: HT-29, 48 h, read-out: Activity
UO-31 = experiment: Cytotoxicity against human UO31 cells assessed as cell growth at 100 nM after 48 hrs by sulforhodamine B assay; conditions: UO-31, 48 h, read-out: Activity
EKVX = experiment: Cytotoxicity against human EKVX cells assessed as cell growth at 100 nM after 48 hrs by sulforhodamine B assay; conditions: read-out: Activity
NCI/ADR-RES [8] = experiment: Growth inhibition of human NCI/ADR-RES cells after 48 hrs by sulforhodamine B assay; procedure, shortened: as §3
HOP-92 = experiment: Growth inhibition of human HOP92 cells after 48 hrs by sulforhodamine B assay; conditions: HOP-92, 48 h; procedure, shortened: as §3
MOLT-4 [9] = experiment: Cytotoxicity against human MOLT4 cells assessed as cell growth at 10 uM; conditions: read-out: Activity; procedure, shortened: as §2
NCI-H322M = experiment: Cytotoxicity against human NCI-H322M cells assessed as cell growth at 10 uM after 48 hrs by sulforhodamine B assay; conditions: read-out: Activity
A498 = experiment: Cytotoxicity against human A498 cells assessed as cell growth at 0.01 uM after 48 hrs by sulforhodamine B assay; conditions: A498, 48 h, read-out: Activity; procedure, shortened: as §1
OVCAR-4 = experiment: Cytotoxicity against human OVCAR4 cells assessed as cell growth at 100 nM after 48 hrs by sulforhodamine B assay; conditions: OVCAR-4, 48 h, read-out: Activity
SF-268 [10] = experiment: Cytotoxicity against human SF268 cells assessed as cell growth at 1 uM after 48 hrs by sulforhodamine B assay; conditions: SF-268, 48 h, read-out: Activity
SF-539 = experiment: Cytotoxicity against human SF539 cells assessed as cell growth at 100 nM after 48 hrs by sulforhodamine B assay; conditions: SF-539, 48 h, read-out: Activity
UACC-62 = experiment: Growth inhibition of human UACC62 cells after 48 hrs by sulforhodamine B assay; conditions: UACC-62, 48 h; procedure, shortened: as §3
DU-145 = experiment: Cytotoxicity against human DU145 cells assessed as cell growth at 10 uM after 48 hrs by sulforhodamine B assay; conditions: DU-145, 48 h, read-out: Activity
U-251 = experiment: Cytotoxicity against human U251 cells assessed as cell growth at 0.01 uM after 48 hrs by sulforhodamine B assay; conditions: U-251, 48 h, read-out: Activity
[11] = read-out: LC50 (the source's name)

Which results are given for `COc1cc(C)cc(-c2c(-c3ccnc(-c4ccc(N(C)C)cc4)c3)cnn2CC#N)c1`?
growth at 0.01 µM (MOLT-4 [1]): 81%; growth at 10 µM (ACHN): 16%; growth at 0.01 µM (M14): -19%; growth at 10 µM (IGROV-1 [2]): 20.1%; growth at 0.1 µM (SF-268 [3]): 29%; growth at 10 µM (HCT-116): -27%; growth at 0.1 µM (SK-OV-3): 37%; growth at 1 µM (UACC-257): 29%; growth at 0.1 µM (IGROV-1 [4]): 2%; growth at 10 µM (HCT-15): 9%; growth at 1 µM (NCI/ADR-RES [5]): 7%; growth at 10 µM (Malme-3M): 103%; growth at 10 µM (SF-295): -30%; growth at 0.1 µM (LOX IMVI): 19%; GI50 (MDA-MB-468 [6]): 26.1 nM; LC50 (concentration giving 50% net cell kill) (MDA-MB-468 [6]): 1040 nM; TGI (MDA-MB-468 [6]): 79.8 nM; growth at 0.1 µM (MDA-MB-468 [7]): -50%; growth at 0.1 µM (HT-29): -24%; growth at 0.1 µM (UO-31): 45%; growth at 0.1 µM (EKVX): 14%; GI50 (NCI/ADR-RES [8]): 47.9 nM; TGI (NCI/ADR-RES [8]): > 100000 nM; CC50 (NCI/ADR-RES [8]; [11]): > 100000 nM; GI50 (HOP-92): < 10 nM; TGI (HOP-92): 55.3 nM; CC50 (HOP-92; [11]): > 100000 nM; growth at 10 µM (MOLT-4 [9]): 9.77%; growth at 10 µM (NCI-H322M): 21%; growth at 0.01 µM (A498): 40%; growth at 0.1 µM (OVCAR-4): 33%; growth at 1 µM (SF-268 [10]): 24%; growth at 0.1 µM (SF-539): -29%; GI50 (UACC-62): 61.9 nM; TGI (UACC-62): > 100000 nM; CC50 (UACC-62; [11]): > 100000 nM; growth at 10 µM (DU-145): -48%; growth at 0.01 µM (U-251): 41%
